From ChEMBL document CHEMBL5058577, “EUbOPEN Chemogenomics Library 2 (Multiplex)” (2022)

System: U2OS
Assay: Multiplex assay against U2OS
Assay type: toxicity, cell-based
Conditions: human
In short: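 Hoechst33342, BioTracker Green Microtubule Cytoskeleton Dye, MitoTracker Red and Annexin V Alexa Fluor 680 were added to live cells at seeding, and imaging on a CQ1 microscope at 37°C and 5% CO2 followed compound addition. Gating by CellPathfinder machine learning separated cells into Hoechst high-intensity objects or normal cells, then normal cells into healthy, pyknosed or fragmented nuclei, then pyknosed cells into mitotic or apoptotic. Per cents of healthy-nucleus cells are reported for the tubulin, mitochondrial-mass and membrane-permeability phenotypes.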

[1] = 12 h, 1 µM, compound concentration 1 uM, replicate 1
[2] = 12 h, 1 µM, compound concentration 1 uM, replicate 2
[3] = 12 h, 10 µM, compound concentration 10 uM, replicate 1
[4] = 12 h, 10 µM, compound concentration 10 uM, replicate 2
[5] = 24 h, 1 µM, compound concentration 1 uM, replicate 1
[6] = 24 h, 1 µM, compound concentration 1 uM, replicate 2
[7] = 24 h, 10 µM, compound concentration 10 uM, replicate 1
[8] = 24 h, 10 µM, compound concentration 10 uM, replicate 2
[9] = 48 h, 1 µM, compound concentration 1 uM, replicate 1
[10] = 48 h, 1 µM, compound concentration 1 uM, replicate 2
[11] = 48 h, 10 µM, compound concentration 10 uM, replicate 1
[12] = 48 h, 10 µM, compound concentration 10 uM, replicate 2

Structure (SMILES): CC(C)C[C@H](CO)Nc1nc(S[C@@H](C)c2ccccc2)nc2nc(N)sc12 [AZD-8797]
- Population Apoptotic (%) [1]: 83%
- Population Fragmented Nuclei (%) [1]: 20%
- Population Healthy Nuclei (%) [1]: 65%
- Population Hoechst High Intensity Objects (%) [1]: 3%
- Population Membrane Permeable-Phenotype (%) [1]: 5%
- Population Mitochondria Different-Phenotype (%) [1]: 1%
- Population Mitotic Cells (%) [1]: 16%
- Population Normal (%) [1]: 96%
- Population Pyknosed Nuclei (%) [1]: 14%
- Population Tubulin-Different-Phenotype (%) [1]: 2%
- Total Cell Count [1]: 177
- Population Apoptotic (%) [2]: 100%
- Population Fragmented Nuclei (%) [2]: 12%
- Population Healthy Nuclei (%) [2]: 82%
- Population Hoechst High Intensity Objects (%) [2]: 0%
- Population Mitochondria Different-Phenotype (%) [2]: 5%
- Population Mitotic Cells (%) [2]: 0%
- Population Normal (%) [2]: 100%
- Population Pyknosed Nuclei (%) [2]: 5%
- Population Tubulin-Different-Phenotype (%) [2]: 3%
- Total Cell Count [2]: 95
- Population Apoptotic (%) [3]: 63%
- Population Fragmented Nuclei (%) [3]: 21%
- Population Healthy Nuclei (%) [3]: 56%
- Population Hoechst High Intensity Objects (%) [3]: 4%
- Population Membrane Permeable-Phenotype (%) [3]: 30%
- Population Mitochondria Different-Phenotype (%) [3]: 12%
- Population Mitotic Cells (%) [3]: 36%
- Population Normal (%) [3]: 95%
- Population Pyknosed Nuclei (%) [3]: 22%
- Population Tubulin-Different-Phenotype (%) [3]: 20%
- Total Cell Count [3]: 222
- Population Apoptotic (%) [4]: 78%
- Population Fragmented Nuclei (%) [4]: 9%
- Population Healthy Nuclei (%) [4]: 79%
- Population Hoechst High Intensity Objects (%) [4]: 2%
- Population Membrane Permeable-Phenotype (%) [4]: 10%
- Population Mitochondria Different-Phenotype (%) [4]: 16%
- Population Mitotic Cells (%) [4]: 21%
- Population Normal (%) [4]: 97%
- Population Pyknosed Nuclei (%) [4]: 10%
- Population Tubulin-Different-Phenotype (%) [4]: 6%
- Total Cell Count [4]: 135
- Population Apoptotic (%) [5]: 81%
- Population Fragmented Nuclei (%) [5]: 20%
- Population Healthy Nuclei (%) [5]: 68%
- Population Hoechst High Intensity Objects (%) [5]: 1%
- Population Membrane Permeable-Phenotype (%) [5]: 2%
- Population Mitochondria Different-Phenotype (%) [5]: 0%
- Population Mitotic Cells (%) [5]: 18%
- Population Normal (%) [5]: 98%
- Population Pyknosed Nuclei (%) [5]: 10%
- Population Tubulin-Different-Phenotype (%) [5]: 2%
- Total Cell Count [5]: 219
- Population Apoptotic (%) [6]: 83%
- Population Fragmented Nuclei (%) [6]: 17%
- Population Healthy Nuclei (%) [6]: 77%
- Population Hoechst High Intensity Objects (%) [6]: 0%
- Population Membrane Permeable-Phenotype (%) [6]: 4%
- Population Mitochondria Different-Phenotype (%) [6]: 2%
- Population Mitotic Cells (%) [6]: 16%
- Population Normal (%) [6]: 100%
- Population Pyknosed Nuclei (%) [6]: 4%
- Population Tubulin-Different-Phenotype (%) [6]: 3%
- Total Cell Count [6]: 121
- Population Apoptotic (%) [7]: 76%
- Population Fragmented Nuclei (%) [7]: 20%
- Population Healthy Nuclei (%) [7]: 58%
- Population Hoechst High Intensity Objects (%) [7]: 3%
- Population Membrane Permeable-Phenotype (%) [7]: 22%
- Population Mitochondria Different-Phenotype (%) [7]: 12%
- Population Mitotic Cells (%) [7]: 24%
- Population Normal (%) [7]: 96%
- Population Pyknosed Nuclei (%) [7]: 21%
- Population Tubulin-Different-Phenotype (%) [7]: 13%
- Total Cell Count [7]: 245
- Population Apoptotic (%) [8]: 100%
- Population Fragmented Nuclei (%) [8]: 7%
- Population Healthy Nuclei (%) [8]: 86%
- Population Hoechst High Intensity Objects (%) [8]: 1%
- Population Membrane Permeable-Phenotype (%) [8]: 9%
- Population Mitotic Cells (%) [8]: 0%
- Population Normal (%) [8]: 98%
- Population Pyknosed Nuclei (%) [8]: 6%
- Population Tubulin-Different-Phenotype (%) [8]: 6%
- Total Cell Count [8]: 156
- Population Apoptotic (%) [9]: 94%
- Population Fragmented Nuclei (%) [9]: 18%
- Population Healthy Nuclei (%) [9]: 69%
- Population Hoechst High Intensity Objects (%) [9]: 2%
- Population Membrane Permeable-Phenotype (%) [9]: 6%
- Population Mitochondria Different-Phenotype (%) [9]: 0%
- Population Mitotic Cells (%) [9]: 5%
- Population Normal (%) [9]: 97%
- Population Pyknosed Nuclei (%) [9]: 11%
- Population Tubulin-Different-Phenotype (%) [9]: 2%
- Total Cell Count [9]: 352
- Population Apoptotic (%) [10]: 100%
- Population Fragmented Nuclei (%) [10]: 15%
- Population Healthy Nuclei (%) [10]: 77%
- Population Membrane Permeable-Phenotype (%) [10]: 2%
- Population Mitochondria Different-Phenotype (%) [10]: 2%
- Population Mitotic Cells (%) [10]: 0%
- Population Pyknosed Nuclei (%) [10]: 6%
- Total Cell Count [10]: 181
- Population Apoptotic (%) [11]: 90%
- Population Fragmented Nuclei (%) [11]: 26%
- Population Healthy Nuclei (%) [11]: 54%
- Population Hoechst High Intensity Objects (%) [11]: 4%
- Population Membrane Permeable-Phenotype (%) [11]: 20%
- Population Mitochondria Different-Phenotype (%) [11]: 10%
- Population Mitotic Cells (%) [11]: 9%
- Population Normal (%) [11]: 95%
- Population Pyknosed Nuclei (%) [11]: 19%
- Population Tubulin-Different-Phenotype (%) [11]: 14%
- Total Cell Count [11]: 296
- Population Apoptotic (%) [12]: 96%
- Population Fragmented Nuclei (%) [12]: 12%
- Population Healthy Nuclei (%) [12]: 74%
- Population Hoechst High Intensity Objects (%) [12]: 3%
- Population Membrane Permeable-Phenotype (%) [12]: 11%
- Population Mitochondria Different-Phenotype (%) [12]: 5%
- Population Mitotic Cells (%) [12]: 3%
- Population Normal (%) [12]: 96%
- Population Pyknosed Nuclei (%) [12]: 12%
- Population Tubulin-Different-Phenotype (%) [12]: 4%
- Total Cell Count [12]: 218
